From ChEMBL document CHEMBL2203173 (J Med Chem, 2012) come the findings set out here.

The structures appear in SMILES notation.

Data set [1] has as its system Mus musculus. Kind of data set: Cardiotoxicity in BALB/c nu/nu mouse xenografted with human DMS53 cells at 4 mg/kg, iv administered for 5 days a week measured after 21 days. The data set is classed as toxicity, organism-based, DMS-53. Particulars: in vivo, 504 h. More on the design: dose 4 mg/kg, route intravenous. The procedure, abridged:
(§1)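 DMS-53 xenograft nude mice given agents iv by tail vein 5 days/week in 30% propylene glycol/saline for 21 days. At sacrifice, heart sections were stained with Gomori Trichrome to detect fibrosis. Spleen, kidney, liver, heart, lungs and brain were also stained with H&E and Perls' and examined by an independent veterinary pathologist.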
(In general: A xenograft is tissue or cells of one species grown in another, often human tumour cells in immunodeficient mice.)

For data set [2], the system named is Mus musculus. Briefly: Toxicity in BALB/c nu/nu mouse xenografted with human DMS53 cells assessed as change in platelet count at 4 mg/kg, iv administered for 5 days a week measured after 21 days. In kind it is organism-based, DMS-53. More on the design: dose 4 mg/kg, route intravenous. Particulars: in vivo, 504 h. The method, boiled down: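 Nude mice carrying DMS-53 xenografts (treatment from 100 mm3) received iv tail-vein doses in 30% propylene glycol/saline, 5 days/week for 21 days. Hematological indices (RBC, hemoglobin, hematocrit, reticulocytes, WBC, platelets) were then compared with vehicle controls.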

Data set [3] relates to Mus musculus. Kind of data set: Toxicity in BALB/c nu/nu mouse xenografted with human DMS53 cells assessed as hepatocellular fibrosis at 8 mg/kg, iv administered for 5 days a week measured after 21 days by hematoxylin and eosin staining method. In kind it is organism-based, DMS-53. Further details: dose 8 mg/kg, route intravenous. The following applies: in vivo, 504 h. The procedure, abridged:
(§2)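 Nude mice with DMS-53 xenografts dosed by tail-vein iv injection in 30% propylene glycol/saline, starting at 100 mm3 tumour volume, 5 days/week for 21 days. Spleen, kidney, liver, heart, lungs and brain were stained with H&E, Perls' (Fe loading) and Gomori Trichrome (fibrosis) by standard methods, and an independent veterinary pathologist examined them.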

Data set [4] deals with Mus musculus. Briefly: Cardiotoxicity in BALB/c nu/nu mouse xenografted with human DMS53 cells at 8 mg/kg, iv administered for 5 days a week measured after 21 days. In kind it is toxicity, organism-based, DMS-53. More on the design: dose 8 mg/kg, route intravenous. Particulars: in vivo, 504 h. The procedure, abridged:
as §1

In data set [5] the test system is Mus musculus. Briefly: Toxicity in BALB/c nu/nu mouse xenografted with human DMS53 cells assessed as hepatocellular necrosis at 4 mg/kg, iv administered for 5 days a week measured after 21 days by hematoxylin and eosin staining method. The data set is classed as organism-based, DMS-53. Further details: dose 4 mg/kg, route intravenous. Particulars: in vivo, 504 h. The procedure, abridged: as §2

Data set [6] deals with Mus musculus. Briefly: Toxicity in BALB/c nu/nu mouse xenografted with human DMS53 cells assessed as vacuolation at 4 mg/kg, iv administered for 5 days a week measured after 21 days by hematoxylin and eosin staining method. The data set is classed as organism-based, DMS-53. Particulars: in vivo, 504 h. Further details: dose 4 mg/kg, route intravenous. The procedure, abridged: as §2

Data set [7] has as its system Mus musculus. Briefly: Toxicity in BALB/c nu/nu mouse xenografted with human DMS53 cells assessed as change in RBC count at 4 mg/kg, iv administered for 5 days a week measured after 21 days. In kind it is organism-based, DMS-53. More on the design: dose 4 mg/kg, route intravenous. Particulars: in vivo, 504 h.
Data set [8] concerns Mus musculus. Kind of data set: Toxicity in BALB/c nu/nu mouse xenografted with human DMS53 cells assessed as change in kidney histology at 7.5 mg/kg, po administered for 3 times a week measured after 20 days. The data set is classed as organism-based, DMS-53. Further details: dose 7.5 mg/kg, route oral. The following applies: in vivo, 480 h. The method, boiled down:
(§3)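 Nude mice bearing DMS-53 xenografts gavaged 3 times/week for 20 days, vehicle 30% propylene glycol/saline, vehicle controls, n = 6-11 mice/condition. Sacrifice on day 20. Organ weights and hematological indices recorded. Spleen, kidney, liver, heart, lungs and brain examined histologically, hearts stained with Gomori Trichrome for fibrosis.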

For data set [9], the system named is Mus musculus. Kind of data set: Toxicity in BALB/c nu/nu mouse xenografted with human DMS53 cells assessed as change in hemoglobin level at 4 mg/kg, iv administered for 5 days a week measured after 21 days. In kind it is organism-based, DMS-53. More on the design: dose 4 mg/kg, route intravenous. The following applies: in vivo, 504 h. The procedure, abridged:
(§4)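 DMS-53 xenografts in nude mice; dosing started at 100 mm3 tumor volume. Agents given iv via tail vein, 5 days/week for 21 days, vehicle 30% propylene glycol/saline, vehicle-treated controls. Mice sacrificed day 21. Body and organ weights and hematological indices recorded. Spleen, kidney, liver, heart, lungs and brain were stained with H&E, Perls' and Gomori Trichrome and read by an independent veterinary pathologist.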

The test system of data set [10] is Mus musculus. Briefly: Toxicity in BALB/c nu/nu mouse xenografted with human DMS53 cells assessed as change in hematopoetic cells in splenic red pulp at 6 mg/kg, iv administered for 5 days a week measured after 21 days by hematoxylin and eosin staining method. Further details: dose 6 mg/kg, route intravenous. Particulars: in vivo, 504 h. In kind it is organism-based, DMS-53. The method, boiled down:
as §4

The test system of data set [11] is Mus musculus. Kind of data set: Toxicity in BALB/c nu/nu mouse xenografted with human DMS53 cells assessed as hepatocellular necrosis at 3 mg/kg, iv administered for 5 days a week measured after 21 days by hematoxylin and eosin staining method. The data set is classed as organism-based, DMS-53. More on the design: dose 3 mg/kg, route intravenous. Particulars: in vivo, 504 h. The procedure, abridged: as §2

For data set [12], the system named is Mus musculus. Briefly: Toxicity in BALB/c nu/nu mouse xenografted with human DMS53 cells assessed as hepatocellular necrosis at 6 mg/kg, iv administered for 5 days a week measured after 21 days by hematoxylin and eosin staining method. Further details: dose 6 mg/kg, route intravenous. The data set is classed as organism-based, DMS-53. The following applies: in vivo, 504 h. The method, boiled down:
as §2

Data set [13] concerns Mus musculus. Kind of data set: Toxicity in BALB/c nu/nu mouse xenografted with human DMS53 cells assessed as body weight change at 10 mg/kg, po administered for 3 times a week measured after 20 days. The following applies: in vivo, 480 h.
In data set [14] the test system is Mus musculus. Kind of data set: Toxicity in BALB/c nu/nu mouse xenografted with human DMS53 cells assessed as hepatocellular fibrosis at 3 mg/kg, iv administered for 5 days a week measured after 21 days by hematoxylin and eosin staining method. In kind it is organism-based, DMS-53. More on the design: dose 3 mg/kg, route intravenous. Particulars: in vivo, 504 h. The procedure, abridged:
as §2

In data set [15] the test system is Mus musculus. Briefly: Toxicity in BALB/c nu/nu mouse xenografted with human DMS53 cells assessed as change in hematopoetic cells in splenic red pulp at 3 mg/kg, iv administered for 5 days a week measured after 21 days by hematoxylin and eosin staining method. The data set is classed as organism-based, DMS-53. Further details: dose 3 mg/kg, route intravenous. The following applies: in vivo, 504 h. The method, boiled down: as §4

In data set [16] the test system is Mus musculus. Briefly: Toxicity in BALB/c nu/nu mouse xenografted with human DMS53 cells assessed as body weight change at 7.5 mg/kg, po administered for 3 times a week measured after 20 days. Particulars: in vivo, 480 h.
Data set [17] has as its system Mus musculus. Kind of data set: Toxicity in BALB/c nu/nu mouse xenografted with human DMS53 cells assessed as hepatocellular necrosis at 0.75 mg/kg, iv administered for 5 days a week measured after 21 days by hematoxylin and eosin staining method. The data set is classed as organism-based, DMS-53. More on the design: dose 0.75 mg/kg, route intravenous. Particulars: in vivo, 504 h. The procedure, abridged: as §2

The subject of data set [18] is Mus musculus. Briefly: Toxicity in BALB/c nu/nu mouse xenografted with human DMS53 cells assessed as cardiac fibrosis at 6 mg/kg, iv administered for 5 days a week measured after 21 days by […]. In kind it is organism-based, Heart, DMS-53. More on the design: dose 6 mg/kg, route intravenous. The following applies: in vivo, 504 h. The procedure, abridged: as §1

Data set [19] concerns Mus musculus. Kind of data set: Toxicity in BALB/c nu/nu mouse xenografted with human DMS53 cells assessed as change in brain histology at 6 mg/kg, iv administered for 5 days a week measured after 21 days by hematoxylin and eosin staining method. Further details: dose 6 mg/kg, route intravenous. The following applies: in vivo, 504 h. The data set is classed as organism-based, DMS-53. The method, boiled down: as §4

In data set [20] the test system is Mus musculus. Kind of data set: Toxicity in BALB/c nu/nu mouse xenografted with human DMS53 cells assessed as change in lung weight at 7.5 mg/kg, po administered for 3 times a week measured after 20 days. In kind it is organism-based, DMS-53. More on the design: dose 7.5 mg/kg, route oral. The following applies: in vivo, 480 h. The method, boiled down:
as §3

The test system of data set [21] is Mus musculus. Kind of data set: Toxicity in BALB/c nu/nu mouse xenografted with human DMS53 cells assessed as change in body weight at 3 mg/kg, iv administered for 5 days a week measured after 21 days. The data set is classed as organism-based, DMS-53. Further details: dose 3 mg/kg, route intravenous. Particulars: in vivo, 504 h. The method, boiled down:
as §4

Data set [22] relates to Mus musculus. Kind of data set: Toxicity in BALB/c nu/nu mouse xenografted with human DMS53 cells assessed as change in hemoglobin level at 3 mg/kg, iv administered for 5 days a week measured after 21 days. The following applies: in vivo, 504 h. More on the design: dose 3 mg/kg, route intravenous. In kind it is organism-based, DMS-53. The procedure, abridged:
as §4

The test system of data set [23] is Mus musculus. Briefly: Toxicity in BALB/c nu/nu mouse xenografted with human DMS53 cells assessed as change in brain histology at 3 mg/kg, iv administered for 5 days a week measured after 21 days by hematoxylin and eosin staining method. The data set is classed as organism-based, DMS-53. Further details: dose 3 mg/kg, route intravenous. Particulars: in vivo, 504 h. The procedure, abridged:
as §4

Data set [24] relates to Mus musculus. Kind of data set: Cardiotoxicity in BALB/c nu/nu mouse xenografted with human DMS53 cells at 3 mg/kg, iv administered for 5 days a week measured after 21 days. In kind it is toxicity, organism-based, DMS-53. Further details: dose 3 mg/kg, route intravenous. Particulars: in vivo, 504 h. The procedure, abridged: as §1
For data set [25], the system named is Mus musculus. Kind of data set: Toxicity in BALB/c nu/nu mouse xenografted with human DMS53 cells assessed as change in hemoglobin level at 6 mg/kg, iv administered for 5 days a week measured after 21 days. The data set is classed as organism-based, DMS-53. More on the design: dose 6 mg/kg, route intravenous. Particulars: in vivo, 504 h. The procedure, abridged: as §4

In the case of `CN(C(=S)NN=C(c1ccccn1)c1ccccn1)C1CCCCC1.Cl`, the Activity result in data set [1] was “Non-toxic”; in [2], “Toxic”; in data set [3], “Non-toxic”; in data set [4] it was “Non-toxic”; in data set [5], “Non-toxic”; in [6] it was “Non-toxic”. The Activity result in [7], in data set [8] and in [9] was “Non-toxic” throughout.
Turning to `CCN(C)C(=S)NN=C(c1ccccn1)c1ccccn1.Cl`, the Activity result in [10], in [11], in data set [12], in data set [13], in [14] and in [15] was “Non-toxic” in each case. In addition, the Activity entry in [16], in [17], in [18], in data set [19], in data set [20] and in data set [21] was “Non-toxic” each time. The Activity entry in data set [22], in data set [23], in [24], in data set [8] and in data set [25] was “Non-toxic” in each case.
